According to paper PMC6861656 (Angewandte Chemie (International ed. in English), 2019):

What was measured:
[1] = molecular target: T1, DLD-1 GLUT1 knock out (for GLUT3) (Homo sapiens, UniProt P11169); assay: [3H]-2DG uptake in DLD-1 GLUT1 knock out cells; type: cell-based; conditions: DLD-1 GLUT1 knock out vs wild type
T1 sequence (P11169 1-496): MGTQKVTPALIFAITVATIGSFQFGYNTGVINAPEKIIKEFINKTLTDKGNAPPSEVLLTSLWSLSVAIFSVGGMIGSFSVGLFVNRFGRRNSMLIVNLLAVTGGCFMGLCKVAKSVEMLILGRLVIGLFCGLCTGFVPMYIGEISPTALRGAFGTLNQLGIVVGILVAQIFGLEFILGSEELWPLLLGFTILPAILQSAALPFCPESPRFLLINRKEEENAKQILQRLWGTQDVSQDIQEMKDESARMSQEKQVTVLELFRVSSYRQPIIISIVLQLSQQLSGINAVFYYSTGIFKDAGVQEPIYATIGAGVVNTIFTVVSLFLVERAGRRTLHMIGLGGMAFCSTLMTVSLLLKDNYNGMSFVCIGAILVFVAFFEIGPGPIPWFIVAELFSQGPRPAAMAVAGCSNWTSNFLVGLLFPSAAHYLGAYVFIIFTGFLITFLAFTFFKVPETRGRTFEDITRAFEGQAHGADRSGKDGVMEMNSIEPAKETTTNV
Outline: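 Isogenic DLD-1 lines were run in parallel: wild type (GLUT1) and GLUT1 knockout (GLUT3). Each was treated with test compound, BAY-876 (GLUT1-specific reference) or cytochalasin B (non-specific GLUT inhibitor), then [3H]-2DG uptake was assessed.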

[2] = molecular target: T2, GLUT1 (Homo sapiens, UniProt P11166); assay: rapafucin 3D microarray screen with GLUT1-containing cell lysate; type: binding; conditions: hit when SBR greater than 3; GLUT1-containing HEK293T lysate
T2 sequence (P11166 1-492): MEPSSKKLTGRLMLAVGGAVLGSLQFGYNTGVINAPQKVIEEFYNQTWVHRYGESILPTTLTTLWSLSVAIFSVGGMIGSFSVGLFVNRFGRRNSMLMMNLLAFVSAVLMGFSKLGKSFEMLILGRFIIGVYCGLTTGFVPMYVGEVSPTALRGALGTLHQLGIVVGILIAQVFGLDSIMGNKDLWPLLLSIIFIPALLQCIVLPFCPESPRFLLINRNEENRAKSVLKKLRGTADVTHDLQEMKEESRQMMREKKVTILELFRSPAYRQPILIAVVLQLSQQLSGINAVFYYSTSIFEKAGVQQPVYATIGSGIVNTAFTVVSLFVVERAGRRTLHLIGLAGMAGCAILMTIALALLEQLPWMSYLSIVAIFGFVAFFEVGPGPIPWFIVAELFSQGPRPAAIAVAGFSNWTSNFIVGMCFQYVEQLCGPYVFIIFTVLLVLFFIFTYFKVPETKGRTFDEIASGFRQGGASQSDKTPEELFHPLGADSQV
Outline: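 HEK293T cells stably overexpressing GLUT1 gave a detergent-solubilised lysate. This was incubated on rapafucin arrays printed on a diazirine 3D copolymer surface (PEGMA:DMAEMA 8:2; ATRP initiator:propionyl bromide 1:100). Unbound protein was washed off, and bound GLUT1 was detected with anti-GLUT1 antibody plus Cy5 secondary on a microarray scanner. BAY-876 served as positive control.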

[3] = tested on: MCF-7 cells; assay: FKBP ligand competition in [3H]-2DG uptake assay in MCF-7 cells; type: cell-based, human; conditions: 20 μM with 100nM of RgA
Outline: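 MCF-7 cells were exposed to test compound at 100 nM together with 20 μM FK506, 20 μM rapamycin, or their combinations, with each agent also given alone. [3H]-2DG uptake was then measured to test whether excess FKBP-binding ligands antagonise inhibition of glucose uptake.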

Row | Structure (SMILES) | inhibitory activity on [3H]-2DG uptake in GLUT1 knock out cells [1] | signal-to-background ratio (SBR), positive hit on 3D rapafucin microarray [2] | effect on the inhibitory activity of RgA in the [3H]-2DG uptake assay [3]
1 | Cc1c(NC(=O)c2cc(C(N)=O)nc3cc(F)ccc23)c(C(F)(F)F)nn1Cc1ccc(C#N)cc1 [BAY-876] | lost its inhibitory activity | identified | 
2 | C=CC[C@@H]1/C=C(\C)C[C@H](C)C[C@H](OC)[C@H]2O[C@@](O)(C(=O)C(=O)N3CCCC[C@H]3C(=O)O[C@H](/C(C)=C/[C@@H]3CC[C@@H](O)[C@H](OC)C3)[C@H](C)[C@@H](O)CC1=O)[C@H](C)C[C@@H]2OC [FK506] |  |  | negligible effect
3 | C=C1[C@@H](C)[C@H]2[C@H](Cc3ccccc3)NC(=O)[C@]23OC(=O)/C=C/[C@H](O)CCC[C@@H](C)C/C=C/[C@H]3[C@@H]1O [cytochalasin B] | maintained its inhibitory activity |  | 
4 | CO[C@H]1C[C@@H]2CC[C@@H](C)[C@@](O)(O2)C(=O)C(=O)N2CCCC[C@H]2C(=O)O[C@H]([C@H](C)C[C@@H]2CC[C@@H](O)[C@H](OC)C2)CC(=O)[C@H](C)/C=C(\C)[C@@H](O)[C@@H](OC)C(=O)[C@H](C)C[C@H](C)/C=C/C=C/C=C/1C [rapamycin] |  |  | negligible effect
